Results as given in ChEMBL document CHEMBL1126553, “Antioxidant and neutrophil-inhibiting properties of new 2-O-methyl-6-(alkylthio)ascorbic acid derivatives” (J Med Chem, 1993).
Active and inactive are the calls of the source. The rule behind the calls is not given here.

Key:
Homo sapiens [1] = species on record: Homo sapiens; experiment: Inhibitory effect on superoxide anion formation of fMLP-stimulated neutrophils at 1 uM by cytochrome c assay; Did not inhibit or weakly inhibited; assay type: functional
Rattus norvegicus [2] = species on record: Rattus norvegicus; experiment: Tested for inhibition of lipid peroxidation in rat liver microsomes; assay type: functional
Procedure, shortened: (§1)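 Wistar rat liver microsomes (1 mg/mL) in 50 mM potassium phosphate, pH 7.2, with 50 μM ADP and 5 μM […]. Compound or DMSO was preincubated at 25 °C (5 min per methods; legend says 3 min). Peroxidation was started with 1 mM NADPH. After 15 min, malondialdehyde was measured by thiobarbituric acid at 532 nm. Mean ± SEM, n = 3.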

[3] = Dissociation constant in aqueous solution; assay type: physicochemical
Homo sapiens [4] = species on record: Homo sapiens; experiment: Tested for inhibition of fMLP induced secretion of lysozyme from human neutrophil cells; Did not influence or inactive; assay type: functional, cell-based
Homo sapiens [5] = species on record: Homo sapiens; experiment: Inhibition of fMLP-induced oxidative burst in a cell density of 2 x 10 e 6 cells/mL; assay type: functional, cell-based
Homo sapiens [6] = species on record: Homo sapiens; experiment: Inhibition of fMLP-induced oxidative burst in a cell density of 5 x 10 e 5 cells/mL; assay type: functional, cell-based
Homo sapiens [7] = species on record: Homo sapiens; experiment: Inhibition of fMLP-induced secretion of beta-glucurodinase (azurophilic granules); assay type: functional
Procedure, shortened: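 Neutrophils at 5 × 10⁶/mL were primed with 5 μg/mL cytochalasin B (4 min, 37 °C), given compound in 0.1% DMSO for 3 min, then 100 nM fMLP for 15 min. Stopped on ice and pelleted. Supernatant β-glucuronidase was assayed with 4-methylumbelliferyl-β-D-glucuronide, pH 4.0, 15 min at 37 °C; fluorescence ex 365/em 460 nm. n = 3.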

Homo sapiens [8] = species on record: Homo sapiens; experiment: Inhibition of fMLP-induced secretion of lysozyme (azurophilic and specific granules); assay type: functional
Homo sapiens [9] = species on record: Homo sapiens; experiment: Inhibition of fMLP-stimulated superoxide production in a cell density of 5 x 10 e 6 cells/mL; assay type: functional, cell-based
Homo sapiens [10] = species on record: Homo sapiens; experiment: Maximum Inhibition of fMLP-stimulated superoxide production in a cell density of 5 x 10 e 6 cells/mL; assay type: functional
Homo sapiens [11] = species on record: Homo sapiens; experiment: Maximum inhibition of MLP-induced oxidative burst in a cell density of 2 x 10 e 6 cells/mL; assay type: functional
Rattus norvegicus [12] = species on record: Rattus norvegicus; experiment: Inhibition of Fe(2+)/ADP-induced lipid peroxidation of rat liver microsomes; assay type: functional; procedure, shortened: as §1
[13] = Dissociation constant in aqueous system; assay type: physicochemical
Homo sapiens [14] = species on record: Homo sapiens; experiment: Inhibitory effect on superoxide anion formation of fMLP-stimulated neutrophils at 1 uM by cytochrome c assay; assay type: functional

Structure (SMILES): CCCCCCCCCCCCCCCCSCC(O)C1OC(=O)C(OC)=C1OC (stereo not drawn)
- inhibition (Homo sapiens [1]): Did not inhibit or weakly inhibited

Structure (SMILES): COC1=C(O)OC(C(O)CSc2ccccc2)C1=O (stereo not drawn)
- inhibition (Homo sapiens [1]): Did not inhibit or weakly inhibited

Structure (SMILES): CCCCCCCCCCCCSCC(O)C1OC(O)=C(OC)C1=O (stereo not drawn)
- inhibition (Homo sapiens [1]): Did not inhibit or weakly inhibited
- IC50 (Rattus norvegicus [2]): 2500 nM

Structure (SMILES): CCCCCCCCSCC(O)C1OC(O)=C(OC)C1=O (stereo not drawn)
- inhibition (Homo sapiens [1]): Did not inhibit or weakly inhibited

Structure (SMILES): CCCCCCCCCCCCCCCCSCC(O)C1OC(=O)C(O)=C1OC (stereo not drawn)
- pKa [3]: 7.7
- inhibition (Homo sapiens [4]): inactive

Structure (SMILES): CCCCCCCCCCCCCCCCSCC(O)C1OC(O)=C(OC)C1=O (stereo not drawn)
- IC50 (Homo sapiens [5]): 1250 nM
- IC50 (Homo sapiens [6]): 600 nM
- IC50 (Homo sapiens [7]): 7000 nM
- IC50 (Homo sapiens [8]): 2500 nM
- IC50 (Homo sapiens [9]): 3700 nM
- Max inhibition concentration (Homo sapiens [10]): 10 µM
- Max inhibition concentration (Homo sapiens [11]): 5 µM
- IC50 (Rattus norvegicus [12]): 2000 nM
- pKa [13]: 3.32
- inhibition at 1 µM (Homo sapiens [14]): 80%

Structure (SMILES): CCCCCCCCCCCCCCCCCCSCC(O)C1OC(O)=C(OC)C1=O (stereo not drawn)
- inhibition at 1 µM (Homo sapiens [14]): 40%
